{"data": "Measurements pooled from the literature", "target": "Receptor-interacting serine/threonine-protein kinase 2 (RIPK2, Homo sapiens, UniProt O43353)", "note": "Protocols differ between the studies behind these lines."}
{"SMILES": "Cn1cc(-c2cccc(N3CCc4c(sc5c4CC(C)(C)C5)C3=O)c2CO)cc(Nc2ccncn2)c1=O", "observed": "enzyme activity", "mode": "inhibitor", "tested at": "1 µM", "quantity": "inhibition", "result": "1%"}
{"SMILES": "CC(C)(C)c1cc(C=C(C#N)C#N)cc(Br)c1O", "observed": "enzyme activity", "mode": "inhibitor", "tested at": "0.5 µM", "quantity": "remaining activity", "result": "32.8%"}
{"SMILES": "Cn1cc(-c2cc(F)cc(N3CCn4c(cc5c4CCCC5)C3=O)c2CO)cc(Nc2ccc(N3CCN(C4COC4)CC3)cn2)c1=O", "observed": "enzyme activity", "mode": "inhibitor", "tested at": "0.1 µM", "quantity": "inhibition", "result": "-5%"}
{"SMILES": "O=c1[nH]c2ccccc2n1C1CCN(Cc2ccc(-c3[nH]c4cc5ncnc5cc4nc3-c3ccccc3)cc2)CC1", "observed": "cell-free assay", "tested at": "0.5 µM", "quantity": "remaining signal", "result": "89.2%"}
{"SMILES": "COc1ncccc1-c1cnn2ccc(N3CCN(C(=O)OC(C)C)CC3)nc12", "observed": "binding", "technique": "competition with immobilised ligand", "tested at": "1 µM", "quantity": "remaining binding", "result": "51%"}
{"SMILES": "Cn1cncc1[C@@](O)(COc1ccc(C#N)cc1-c1ccc(OC(F)(F)F)cc1)c1ccc(C#N)cc1", "observed": "cell-free assay", "technique": "competition with immobilised ligand", "tested at": "1 µM", "quantity": "remaining binding", "result": "100%"}
{"SMILES": "Cc1nn(C)cc1-c1nc2c(N3CCN(Cc4ccc(Cl)cc4)CC3)c(Cl)cnc2[nH]1", "observed": "binding", "technique": "competition with immobilised ligand", "tested at": "1 µM", "quantity": "remaining binding", "result": "100%"}
{"SMILES": "N#CC1(c2ccccn2)CCN(Cc2cc(C(=O)O)c(=O)n3ccccc23)CC1", "observed": "cell-free assay", "technique": "competition with immobilised ligand", "tested at": "1 µM", "quantity": "remaining binding", "result": "92%"}
{"SMILES": "Nc1ncc(-c2nc(N3CCOCC3)nc(N3CCOCC3)n2)c(C(F)F)n1", "observed": "binding", "technique": "competition with immobilised ligand", "tested at": "10 µM", "quantity": "remaining binding", "result": "100%"}
